Where a chain is given by its changes, count along the chain named. Values after ≈ are worked out from the molar mass of the structure shown. Each block holds one molecule with its values, some of them ahead of it. Active and inactive are the calls of the source. No cut-off for these calls is given here.
What was measured:
[1] = target: T1, Discoidin domain-containing receptor 2 (Homo sapiens) (UniProt Q16832); experiment: Inhibition of DDR2 (unknown origin) at 20 uM using poly (Glu, Tyr) 4:1 substrate after 60 mins by ELISA relative to control
T1 sequence (whole entry): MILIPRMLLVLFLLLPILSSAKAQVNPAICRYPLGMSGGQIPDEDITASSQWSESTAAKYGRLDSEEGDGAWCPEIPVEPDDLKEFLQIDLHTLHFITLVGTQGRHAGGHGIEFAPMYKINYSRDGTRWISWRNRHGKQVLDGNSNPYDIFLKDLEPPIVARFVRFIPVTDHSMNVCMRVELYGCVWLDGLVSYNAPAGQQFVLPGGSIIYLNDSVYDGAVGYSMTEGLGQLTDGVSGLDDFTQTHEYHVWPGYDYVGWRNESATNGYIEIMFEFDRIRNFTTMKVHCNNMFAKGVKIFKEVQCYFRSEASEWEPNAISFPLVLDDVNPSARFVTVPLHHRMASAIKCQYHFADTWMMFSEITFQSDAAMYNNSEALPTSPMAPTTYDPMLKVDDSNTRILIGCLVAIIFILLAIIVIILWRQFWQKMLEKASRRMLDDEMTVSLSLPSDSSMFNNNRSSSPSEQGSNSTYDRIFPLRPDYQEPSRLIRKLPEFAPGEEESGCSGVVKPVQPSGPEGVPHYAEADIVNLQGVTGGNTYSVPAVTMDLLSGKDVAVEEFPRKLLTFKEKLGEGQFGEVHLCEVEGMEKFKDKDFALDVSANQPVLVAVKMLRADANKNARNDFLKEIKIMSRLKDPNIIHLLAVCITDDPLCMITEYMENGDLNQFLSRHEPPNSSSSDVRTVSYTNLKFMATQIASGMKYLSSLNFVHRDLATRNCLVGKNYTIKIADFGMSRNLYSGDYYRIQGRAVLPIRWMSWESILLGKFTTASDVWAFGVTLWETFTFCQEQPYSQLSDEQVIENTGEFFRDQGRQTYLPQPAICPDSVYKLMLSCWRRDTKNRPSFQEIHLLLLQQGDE
Method in brief: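 ELISA with purified recombinant DDR2 on poly(Glu,Tyr) 4:1 precoated at 20 µg/mL. 10 µM ATP in HEPES pH 7.4 buffer with MgCl2, MnCl2, Na3VO4 and DTT, 1% DMSO; 60 min at 37 °C. Phosphotyrosine detected by PY99 and HRP anti-mouse IgG with o-phenylenediamine at A490. Inhibition = 1−A490/A490control; two separate experiments.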

[2] = Permeability in human Caco2 cells at 5 uM after 120 mins by LC-MS/MS analysis relative to control; assay type: ADME, cell-based; details: Caco-2, read-out: Fabs
Method in brief: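 Caco-2 (C2BBe1) monolayers grown confluent on collagen-coated transwell membranes. Buffer is HBSS with 10 mM HEPES at pH 7.4 and pH 6.8. Compound 5 µM added to the apical or basolateral side; duplicate samples taken at 120 min and analysed by LC-MS/MS. Results given as Papp A→B and B→A and efflux ratio B→A/A→B.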

[3] = AUC (0 to t) in ICR(CD-1) mouse at 10 mg/kg, po administered via gavage by triple quadrupole mass spectrometric analysis; assay type: ADME, organism-based; details: in vivo
Method in brief: (§1)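 Oral gavage at 1 mg/mL in 1% Tween80/water to male ICR mice (18-22 g, n=3). Plasma sampled at 0.25, 0.5, 1, 2, 4, 8 and 24 h, protein precipitated with methanol:acetonitrile (1:1) containing internal standard, and quantified by UPLC-triple quadrupole MS. AUC and MRT were taken from per-animal time-concentration curves. Cmax is the maximum plasma level and Tmax the time to reach it.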

[4] = Cmax in ICR(CD-1) mouse at 10 mg/kg, po administered via gavage by triple quadrupole mass spectrometric analysis; assay type: ADME, organism-based; design: dose 10 mg/kg, route oral; details: in vivo; method in brief: as §1
[5] = Efflux ratio of permeability in human Caco2 cells at 5 uM after 120 mins by LC-MS/MS analysis; assay type: ADME, cell-based; details: Caco-2
Method in brief: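 Caco-2 (C2BBe1) monolayers grown to confluence on collagen-coated transwell polycarbonate membranes. Compound at 5 μM added apically or basolaterally in HBSS with 10 mM HEPES at pH 7.4 and 6.8. Duplicate samples taken at 120 min and analysed by LC-MS/MS. Efflux ratio = Papp(B→A)/Papp(A→B).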

[6] = Solubility of compound; assay type: physicochemical
[7] = MRT in ICR(CD-1) mouse at 10 mg/kg, po administered via gavage by triple quadrupole mass spectrometric analysis; assay type: ADME, organism-based; details: in vivo
Method in brief: (§2)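 Dosed by gavage at 1 mg/mL in 1% Tween80/water to male ICR mice, 18-22 g, n=3. Blood taken at 0.25, 0.5, 1, 2, 4, 8 and 24 h. Plasma precipitated with methanol:acetonitrile (1:1) containing internal standard, then UPLC-MS/MS on a C18 column with an ammonium acetate/formic acid–acetonitrile gradient. Tmax read directly from the data; MRT calculated per animal from concentration–time curves.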

[8] = AUC (0 to infinity) in ICR(CD-1) mouse at 10 mg/kg, po administered via gavage by triple quadrupole mass spectrometric analysis; assay type: ADME, organism-based; design: dose 10 mg/kg, route oral, time infinity; details: in vivo; method in brief: as §1
[9] = Tmax in ICR(CD-1) mouse at 10 mg/kg, po administered via gavage by triple quadrupole mass spectrometric analysis; assay type: ADME, organism-based; details: in vivo; method in brief: as §2
[10] = Half life in ICR(CD-1) mouse at 10 mg/kg, po administered via gavage by triple quadrupole mass spectrometric analysis; assay type: ADME, organism-based; details: in vivo; method in brief: as §1
[11] = system: NCI-H2286; experiment: Antiproliferative activity against human NCI-H2286 cells harboring DDR2 mutation after 72 hrs by CCK8 assay; assay type: functional, cell-based; details: NCI-H2286, 72 h
Method in brief: (§3)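 Cells seeded at low density in growth medium and compounds added the next day. Incubated 72 h, then proliferation read by sulforhodamine B, MTT or CCK-8. IC50 obtained by four-parameter concentration-response curve fitting.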

[12] = system: T2, Discoidin domain-containing receptor 2 (Homo sapiens), Q16832 [I638F]; details: NCI-H2286, 100 nM
T2 sequence (whole entry): T1 sequence (whole entry) with I638F

[13] = system: NCI-H2286; experiment: Antitumor activity against human NCI-H2286 cells xenografted in SCID mouse assessed as tumor growth inhibition at 50 mg/kg, po qd for 10 consecutive days relative to control; assay type: functional; details: read-out: TGI
Method in brief: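 NCI-H2286 xenograft established by s.c. fragment implantation. At 100-150 mm³ mice were randomized (vehicle n=10, treated n=5) and given compound orally once daily for 10 days. Tumour volume = length×width²/2, measured twice weekly. TGI taken on the final day from change in volume relative to vehicle, with Student's t-test.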

[14] = system: KG-1; experiment: Antiproliferative activity against FGFR1 fused human KG1 cells after 72 hrs by CCK8 assay; assay type: functional, cell-based; details: KG-1, 72 h; method in brief: as §3
[15] = system: SNU-16; experiment: Antiproliferative activity against FGFR2 amplified human SNU16 cells after 72 hrs by CCK8 assay; assay type: functional, cell-based; details: SNU-16, 72 h; method in brief: as §3
[16] = system: NCI-H716; experiment: Antiproliferative activity against FGFR2 amplified human NCI-H716 cells after 72 hrs by CCK8 assay; assay type: functional, cell-based; details: NCI-H716, 72 h; method in brief: as §3
[17] = Antiproliferative activity against human UM-UC-14 cells harboring FGFR3 mutation after 72 hrs by CCK8 assay; assay type: functional, cell-based; details: UMUC14, 72 h; method in brief: as §3

inhibition [1]: 76%
Compound: Cn1cccc(C(=O)Nc2cccc(-c3ccc4[nH]ncc4c3)c2)c1=O

Fa at 2 h, 5 µM [2]: 12% | AUC(0-t) [3]: 66.2 ng·h/mL | Cmax [4]: 111 ng/mL | efflux ratio at 2 h, 5 µM [5]: 42.7 | solubility [6]: 10 µM (≈ 6.14 µg/mL) | MRT [7]: 3.2 h | AUC(0-inf) [8]: 610 ng·h/mL | Tmax [9]: 1.67 h | half-life [10]: 1.4 h
Compound: Cc1ccc(C(=O)Nc2cc(CN3CCN(C)CC3)cc(C(F)(F)F)c2)cc1-c1ccc2c(-c3cnn(C4CC4)c3)n[nH]c2c1

IC50 [11]: 33.3 nM | inhibition [12]: Active
Compound: Cc1nc(Nc2ncc(C(=O)Nc3c(C)cccc3Cl)s2)cc(N2CCN(CCO)CC2)n1 [DASATINIB]
inhibition in vivo at 50 mg/kg [13]: 50.9%

IC50 [15]: 19.6 nM | IC50 [16]: 5.9 nM
Compound: COc1cc(CCc2cc(NC(=O)c3ccc(N4C[C@@H](C)N[C@@H](C)C4)cc3)n[nH]2)cc(OC)c1 [FEXAGRATINIB]
IC50 [14]: 5.8 nM | IC50 [17]: 4.5 nM

Source: ChEMBL document CHEMBL4411287, “Discovery and optimization of a series of 3-substituted indazole derivatives as multi-target kinase inhibitors for the treatment of lung squamous cell carcinoma” (Eur J Med Chem, 2019)
